# Reference: ChEMBL document CHEMBL1143420, “Distribution of suramin, an antitrypanosomal drug, across the blood-brain and blood-cerebrospinal fluid interfaces in wild-type and P-glycoprotein transporter-deficient mice” (Antimicrob Agents Chemother, 2007)
# What was measured:
# Thalamus [1] = assay: Biodistribution in BALB/c mouse thalamus assessed as tritiated drug level at 150 uM perfusion after 10 mins by capillary depletion assay in presence of phenylarsine ocide; type: ADME, organism-based; settings: in vivo, other
# In short: (§1)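 BALB/c mice were perfused in situ via the heart at 5 ml/min. A 10-min preperfusion used either 150 µM phenylarsine oxide in 0.05% DMSO (final) or a 0.05% DMSO control. […] Brain regions were sampled and counted by liquid scintillation. Results are RTissue% as mean ± SEM.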
# [2] = Biodistribution in wild type FVB Mdr1a/Mdr1b positive mouse pineal gland assessed as tritiated drug level at 150 uM perfusion after 30 mins by capillary depletion assay; type: ADME, organism-based; settings: in vivo, other, 0.5 h
# In short: (§2)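 The method compared multiple-time CNS uptake in Mdr1a/Mdr1b+/+ and –/– FVB male mice (about 25 g; genotype confirmed by PCR). […] Regional dpm/g was expressed relative to plasma (RTissue%). 3-4 mice per point. Genotypes were compared by Student's t test.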
# [3] = Biodistribution in wild type FVB Mdr1a/Mdr1b positive mouse pituitary gland assessed as tritiated drug level at 150 uM perfusion after 30 mins by capillary depletion assay; type: ADME, organism-based; settings: in vivo, other, 0.5 h; in short: as §2
# Mus musculus = species on record: Mus musculus; assay: Drug uptake in BALB/c mouse assessed as tritiated drug level at 5 ml/min perfusion after 10 min relative to [14C]sucrose; type: ADME, organism-based; settings: in vivo, other
# [4] = Biodistribution in wild type FVB Mdr1a/Mdr1b positive mouse caudate putamen assessed as tritiated drug level at 150 uM perfusion after 30 mins by capillary depletion assay; type: ADME, organism-based; settings: in vivo, other, 0.5 h; in short: as §2
# Hypothalamus [5] = assay: Biodistribution in wild type FVB Mdr1a/Mdr1b positive mouse hypothalamus assessed as tritiated drug level at 150 uM perfusion after 30 mins by capillary depletion assay; type: ADME, organism-based; settings: in vivo, other, 0.5 h; in short: as §2
# [6] = Biodistribution in wild type FVB Mdr1a/Mdr1b positive mouse brain 4th ventricle choroid plexus assessed as tritiated drug level at 150 uM perfusion after 30 mins by capillary depletion assay; type: ADME, organism-based; settings: in vivo, other, 0.5 h; in short: as §2
# [7] = Biodistribution in FVB Mdr1a/Mdr1b deficient mouse frontal cortex assessed as tritiated drug level at 150 uM perfusion after 30 mins by capillary depletion assay; type: ADME, organism-based; settings: in vivo, other, 0.5 h; in short: as §2
# [8] = Biodistribution in FVB Mdr1a/Mdr1b deficient mouse caudate putamen assessed as tritiated drug level at 150 uM perfusion after 30 mins by capillary depletion assay; type: ADME, organism-based; settings: in vivo, other, 0.5 h; in short: as §2
# Hypothalamus [9] = assay: Biodistribution in FVB Mdr1a/Mdr1b deficient mouse hypothalamus assessed as tritiated drug level at 150 uM perfusion after 30 mins by capillary depletion assay; type: ADME, organism-based; settings: in vivo, other, 0.5 h; in short: as §2
# Thalamus [10] = assay: Biodistribution in FVB Mdr1a/Mdr1b deficient mouse thalamus assessed as tritiated drug level at 150 uM perfusion after 30 mins by capillary depletion assay; type: ADME, organism-based; settings: in vivo, other, 0.5 h; in short: as §2
# Cerebellum = assay: Biodistribution in FVB Mdr1a/Mdr1b deficient mouse cerebellum assessed as tritiated drug level at 150 uM perfusion after 30 mins by capillary depletion assay; type: ADME, organism-based; settings: in vivo, other, 0.5 h; in short: as §2
# [11] = Biodistribution in perfused FVB Mdr1a/Mdr1b deficient mouse choroid plexus assessed as tritiated drug level after 2.5 mins relative to control; type: ADME, organism-based; settings: in vivo
# In short: (§3)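 Mice were perfused with artificial plasma for 4 min, then decapitated. The IVth ventricle choroid plexus was excised and preincubated 10 min in artificial CSF at 37°C. […] BALB/c tissue also received 150 µM phenylarsine oxide in 0.05% DMSO, or 0.05% DMSO alone.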
# [12] = Biodistribution in perfused wild type FVB Mdr1a/Mdr1b positive mouse choroid plexus assessed as tritiated drug level after 30 mins relative to control; type: ADME, organism-based; settings: in vivo, 0.5 h; in short: as §3
# [13] = Biodistribution in perfused FVB Mdr1a/Mdr1b deficient mouse choroid plexus assessed as tritiated drug level after 30 mins relative to control; type: ADME, organism-based; settings: in vivo, 0.5 h; in short: as §3
# [14] = Biodistribution in perfused BALB/c mouse choroid plexus assessed as tritiated drug level after 2.5 mins in presence of DMSO relative to control; type: ADME, organism-based; settings: in vivo; in short: as §3
# [15] = Biodistribution in perfused BALB/c mouse choroid plexus assessed as tritiated drug level after 2.5 mins in presence of phenylarsine oxide relative to control; type: ADME, organism-based; settings: in vivo; in short: as §3
# [16] = Biodistribution in perfused wild type FVB Mdr1a/Mdr1b positive mouse choroid plexus assessed as tritiated drug level after 2.5 mins relative to control; type: ADME, organism-based; settings: in vivo; in short: as §3
# [17] = Biodistribution in wild type FVB Mdr1a/Mdr1b positive mouse choroid plexus assessed as tritiated drug level at 150 uM perfusion after 30 mins by capillary depletion assay; type: ADME, organism-based; settings: in vivo, other, 0.5 h; in short: as §2
# [18] = Biodistribution in FVB Mdr1a/Mdr1b deficient mouse choroid plexus assessed as tritiated drug level at 150 uM perfusion after 30 mins by capillary depletion assay; type: ADME, organism-based; settings: in vivo, other, 0.5 h; in short: as §2
# [19] = Biodistribution in FVB Mdr1a/Mdr1b deficient mouse pineal gland assessed as tritiated drug level at 150 uM perfusion after 30 mins by capillary depletion assay; type: ADME, organism-based; settings: in vivo, other, 0.5 h; in short: as §2
# [20] = Biodistribution in FVB Mdr1a/Mdr1b deficient mouse pituitary gland assessed as tritiated drug level at 150 uM perfusion after 30 mins by capillary depletion assay; type: ADME, organism-based; settings: in vivo, other, 0.5 h; in short: as §2
# [21] = Biodistribution in perfused wild type FVB Mdr1a/Mdr1b positive mouse choroid plexus assessed as drug accumulation after 2.5 mins; type: ADME, organism-based; settings: in vivo; in short: as §3
# [22] = Biodistribution in perfused FVB Mdr1a/Mdr1b deficient mouse choroid plexus assessed as drug accumulation after 2.5 mins; type: ADME, organism-based; settings: in vivo; in short: as §3
# [23] = Biodistribution in perfused wild type FVB Mdr1a/Mdr1b positive mouse choroid plexus assessed as drug accumulation after 30 mins; type: ADME, organism-based; settings: in vivo, 0.5 h; in short: as §3
# [24] = Biodistribution in perfused FVB Mdr1a/Mdr1b deficient mouse choroid plexus assessed as drug accumulation after 30 mins; type: ADME, organism-based; settings: in vivo, 0.5 h; in short: as §3
# [25] = Biodistribution in perfused BALB/c mouse choroid plexus assessed as drug accumulation after 2.5 mins in presence of phenylarsine oxide; type: ADME, organism-based; settings: in vivo; in short: as §3
# [26] = Protein binding in artificial plasma assessed as tritiated drug level; type: ADME, cell-free; settings: read-out: PPB (converted)
# In short: (§4)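 [3H]suramin (0.14 µCi) was dissolved in 0.7 ml of warmed artificial plasma, mouse plasma, or reconstituted human plasma. Binding was measured by centrifugal ultrafiltration. Mouse plasma came from heparinized cardiac blood of male FVB mice, spun at 5,400 x g for 10 min. Human plasma was lyophilized citrated plasma. Protein retention by the filter was checked by the Lowry method.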
# [27] = Protein binding in human plasma assessed as tritiated drug level; type: ADME, cell-free; settings: read-out: PPB (converted); in short: as §4
# [28] = Protein binding in mouse plasma assessed as tritiated drug level; type: ADME, cell-free; settings: read-out: PPB (converted); in short: as §4
# [29] = Biodistribution in perfused BALB/c mouse choroid plexus assessed as drug accumulation after 2.5 mins in presence of DMSO; type: ADME, organism-based; settings: in vivo; in short: as §3
# [30] = Biodistribution in BALB/c mouse 4th ventricle choroid plexus assessed as tritiated drug level at 5 ml/min perfusion after 30 min; type: ADME, organism-based; settings: in vivo, other, 0.5 h
# In short: (§5)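 BALB/c mice were anesthetized (medetomidine 2 mg/kg, ketamine 150 mg/kg), heparinized, and perfused via the left ventricle at 5 ml/min with oxygenated artificial plasma (Krebs-Henseleit base, 1 g/liter BSA, 37°C). […] Tissue dpm/g was expressed as % of plasma dpm/ml (RTissue%). 3-4 mice per point.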
# [31] = Biodistribution in BALB/c mouse pineal gland assessed as tritiated drug level at 5 ml/min perfusion after 30 min; type: ADME, organism-based; settings: in vivo, other, 0.5 h; in short: as §5
# [32] = Biodistribution in BALB/c mouse pituitary gland assessed as tritiated drug level at 5 ml/min perfusion after 30 min; type: ADME, organism-based; settings: in vivo, other, 0.5 h; in short: as §5
# [33] = Biodistribution in BALB/c mouse choroid plexus assessed as tritiated drug level at 150 uM perfusion after 10 mins by capillary depletion assay in presence of DMSO; type: ADME, organism-based; settings: in vivo, other; in short: as §1
# [34] = Partition coefficient of the compound; settings: octanol/water
compound,measurement,setting,value
OC[C@H]1O[C@@](CO)(O[C@H]2O[C@H](CO)[C@@H](O)[C@H](O)[C@H]2O)[C@@H](O)[C@@H]1O [SUCROSE],Activity,Thalamus [1],2.2%
same,Drug uptake,[2],54.4%
same,Drug uptake,[3],80.4%
same,Drug uptake,Mus musculus,1.56%
same,Drug uptake,[4],1.1%
same,Drug uptake,Hypothalamus [5],2.2%
same,Drug uptake,[6],83.2%
same,Drug uptake,[7],2.5%
same,Drug uptake,[8],2.5%
same,Drug uptake,Hypothalamus [9],5.8%
same,Drug uptake,Thalamus [10],3.4%
same,Drug uptake,Cerebellum,2.5%
same,Drug uptake,[11],1.8%
same,Drug uptake,[12],2.1%
same,Drug uptake,[13],2.6%
same,Drug uptake,[14],0.7%
same,Drug uptake,[15],1.6%
same,Drug uptake,[16],0.9%
Cc1ccc(C(=O)Nc2ccc(S(=O)(=O)O)c3cc(S(=O)(=O)O)cc(S(=O)(=O)O)c23)cc1NC(=O)c1cccc(NC(=O)Nc2cccc(C(=O)Nc3cc(C(=O)Nc4ccc(S(=O)(=O)O)c5cc(S(=O)(=O)O)cc(S(=O)(=O)O)c45)ccc3C)c2)c1 [SURAMIN],Drug uptake,[17],100%
same,Drug uptake,[18],97%
same,Drug uptake,[2],263%
same,Drug uptake,[19],437%
same,Drug uptake,[3],46%
same,Drug uptake,[20],57%
same,Drug uptake,[21],8.6%
same,Drug uptake,[11],12.5%
same,Drug uptake,[22],10.9%
same,Drug uptake,[12],27.2%
same,Drug uptake,[23],25.3%
same,Drug uptake,[13],29.3%
same,Drug uptake,[24],26.6%
same,Drug uptake,[14],7.4%
same,Drug uptake,[15],13%
same,Drug uptake,[25],11.4%
same,fraction unbound,[26],0.047
same,fraction unbound,[27],0.006
same,fraction unbound,[28],0.03
same,Drug uptake,[29],6.7%
same,Drug uptake,[16],9.5%
same,Drug uptake,[30],163%
same,Drug uptake,[31],388%
same,Drug uptake,[32],39%
same,Drug uptake,[33],99.4%
same,partition coefficient,[34],0.00023
